Measured values from ChEMBL document CHEMBL1123291, “Modified di- and tripeptides of the C-terminal portion of oxytocin and vasopressin as possible cognition activation agents” (1986).

Legend:
Format in all cases: functional
Rattus norvegicus [1] = assay: Compound was tested for its ability (% reversal in rats) to reverse electroconvulsive shock-induced amnesia in rodents at a dose of 100 (mg/kg) administered intramuscularly (im)
Method in brief: (§1)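 Passive avoidance (step-through, lighted vs darkened compartment). […], ECS (20 mA, 1 s) was given transcorneally via saline-soaked electrodes, and maximal hindlimb extension was required. Drug was given im at selected doses 2 h post-training. One hour later, entry latency to the dark side was recorded, with 60 s counted as retention. At least 75% of ECS controls had to be amnesic. Replicates were mostly not run.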

Mus musculus [2] = assay: Compound was tested for its ability (% reversal in mice) to reverse electroconvulsive shock-induced amnesia in rodents at a dose of 10 (mg/kg) administered intramuscularly (im); method in brief: as §1
Mus musculus [3] = assay: Compound was tested for its ability (% reversal in mice) to reverse electroconvulsive shock-induced amnesia in rodents at a dose of 1 (mg/kg) administered intramuscularly (im); method in brief: as §1
Rattus norvegicus [4] = assay: Compound was tested for its ability (% reversal in rats) to reverse electroconvulsive shock-induced amnesia in rodents at a dose of 1 (mg/kg) administered intramuscularly (im); method in brief: as §1
Mus musculus [5] = assay: Compound was tested for its ability (% reversal in mice) to reverse electroconvulsive shock-induced amnesia in rodents at a dose of 100 (mg/kg) administered intramuscularly (im); method in brief: as §1
Rattus norvegicus [6] = assay: Compound was tested for its ability (% reversal in rats) to reverse electroconvulsive shock-induced amnesia in rodents at a dose of 10 (mg/kg) administered intramuscularly (im); method in brief: as §1
Rattus norvegicus [7] = assay: Ability (% reversal in rats) to reverse electroconvulsive shock-induced amnesia in rodents at a dose of 0.10 (mg/kg) (following intramuscular dosing); method in brief: as §1
Rattus norvegicus [8] = assay: Ability (% reversal in rats) to reverse electroconvulsive shock-induced amnesia in rodents at a dose of 0.0010 (mg/kg) (following i.m. administration); method in brief: as §1
Rattus norvegicus [9] = assay: Ability (% reversal in rats) to reverse electroconvulsive shock-induced amnesia in rodents at a dose of 0.010 (mg/kg) administered intramuscularly (im); method in brief: as §1
Rattus norvegicus [10] = assay: Compound was tested for its ability (% reversal in rats) to reverse electroconvulsive shock-induced amnesia in rodents at a dose of 0.010 (mg/kg) administered intramuscularly (im).; method in brief: as §1
Rattus norvegicus [11] = assay: Compound was tested for its ability (% reversal in rats) to reverse electroconvulsive shock-induced amnesia in rodents at a dose of 0.00010 (mg/kg) administered intramuscularly (im); method in brief: as §1
Rattus norvegicus [12] = assay: Compound was tested for its ability (% reversal in rats) to reverse electroconvulsive shock-induced amnesia in rodents at a dose of 100 (mg/kg) administered intramuscularly (im).; method in brief: as §1
Rattus norvegicus [13] = assay: Compound was tested for its ability (% reversal in rats) to reverse electroconvulsive shock-induced amnesia in rodents at a dose of 0.0001 (mg/kg) administered intramuscularly (im); method in brief: as §1
Rattus norvegicus [14] = assay: Compound was tested for its ability (% reversal in rats) to reverse electroconvulsive shock-induced amnesia in rodents at a dose of 0.001 (mg/kg) administered intramuscularly (im); method in brief: as §1
Rattus norvegicus [15] = assay: Compound was tested for its ability (% reversal in rats) to reverse electroconvulsive shock-induced amnesia in rodents at a dose of 10 (mg/kg) administered intramuscularly (im).; method in brief: as §1
Mus musculus [16] = assay: Ability to reverse electroconvulsive shock-induced amnesia in rodents following 0.1 mg/kg i.m. administration.; conditions: route intramuscular; method in brief: as §1
Mus musculus [17] = assay: Ability to reverse electroconvulsive shock-induced amnesia in rodents following 1 ug/kg i.m. administration.; method in brief: as §1
Mus musculus [18] = assay: Ability to reverse electroconvulsive shock-induced amnesia in rodents following 0.01 mg/kg i.m. administration.; conditions: route intramuscular; method in brief: as §1
Rattus norvegicus [19] = assay: Compound was tested for its ability (% reversal in rats) to reverse electroconvulsive shock-induced amnesia in rodents at a dose of 1 (mg/kg) administered intramuscularly (im).; method in brief: as §1
Rattus norvegicus [20] = assay: Compound was tested for its ability (% reversal in rats) to reverse electroconvulsive shock-induced amnesia in rodents at a dose of 50 (mg/kg) administered intramuscularly (im); method in brief: as §1
Rattus norvegicus [21] = assay: Compound was tested for its ability (% reversal in rats) to reverse electroconvulsive shock-induced amnesia in rodents at a dose of 0.032 (mg/kg) administered intramuscularly (im); method in brief: as §1
Mus musculus [22] = assay: Compound was tested for its ability (% reversal in mice) to reverse electroconvulsive shock-induced amnesia in rodents at a dose of 0.1 (mg/kg) administered intramuscularly (im); method in brief: as §1
Rattus norvegicus [23] = assay: Compound was tested for its ability (% reversal in rats) to reverse electroconvulsive shock-induced amnesia in rodents at a dose of 0.1 (mg/kg) administered intramuscularly (im); method in brief: as §1
Rattus norvegicus [24] = assay: Compound was tested for its ability (% reversal in rats) to reverse electroconvulsive shock-induced amnesia in rodents at a dose of 0.10 (mg/kg) administered intramuscularly (im).; method in brief: as §1
Rattus norvegicus [25] = assay: Compound was tested for its ability (% reversal in rats) to reverse electroconvulsive shock-induced amnesia in rodents at a dose of 0.0010 (mg/kg) administered intramuscularly (im).; method in brief: as §1
Rattus norvegicus [26] = assay: Compound was tested for its ability (% reversal in rats) to reverse electroconvulsive shock-induced amnesia in rodents at a dose of 1(mg/kg) administered intramuscularly (im); method in brief: as §1

SMILES	Reversal (Rattus norvegicus [1])	Reversal (Rattus norvegicus [4])	Reversal (Rattus norvegicus [6])	Reversal (Rattus norvegicus [7])	Reversal (Rattus norvegicus [8])	Reversal (Rattus norvegicus [9])	also measured
CC(C)CC(NCC1CCCN1C(=O)OCc1ccccc1)C(=O)NCC(N)=O (stereo unspecified)	60%	80%	60%	0%	11%	0%	Reversal (Mus musculus [2]): 67%; Reversal (Mus musculus [3]): 85%; Reversal (Mus musculus [5]): 57%
CC(C)CC(CSCC(N)=O)NC(=O)C1CCCN1C(=O)OCc1ccccc1 (stereo unspecified)	–	–	–	50%	66%	–	Reversal (Rattus norvegicus [10]): 33%; Reversal (Rattus norvegicus [11]): 0%
CC(C)C[C@@H](CNCC(N)=O)NC(=O)[C@@H]1CCCN1C(=O)OCc1ccccc1	–	0%	0%	43%	43%	43%	Reversal (Rattus norvegicus [12]): 0%
CC(C)CC(N)CN1CC(=O)NC(CC(C)C)C1 (stereo unspecified)	24%	20%	0%	66%	50%	83%	Reversal (Rattus norvegicus [13]): 82%
CC(C)CC1CN(C[C@H](CC(C)C)NC(=O)[C@@H]2CCCN2C(=O)OCc2ccccc2)CC(=O)N1 (stereo partly specified)	80%	0%	0%	50%	–	17%	Reversal (Rattus norvegicus [14]): 17%
CC(C)CC(CSCC(=O)O)NC(=O)C1CCC(=O)N1C(=O)OCc1ccccc1 (stereo unspecified)	0%	0%	–	0%	33%	33%	Reversal (Rattus norvegicus [15]): 0%
O=C1COCC2CCCN12 (stereo unspecified)	–	–	–	33%	0%	33%	Reversal (Mus musculus [2]): 77%; Reversal (Mus musculus [3]): 58%; Reversal (Mus musculus [5]): 63%
COc1ccc(C(=O)N2CCCC2C(=O)NC(CSCC(=O)O)CC(C)C)cc1 (stereo unspecified)	–	–	–	60%	40%	–	Reversal (Mus musculus [16]): 12%; Reversal (Rattus norvegicus [10]): 0%; Reversal (Mus musculus [17]): 12%; Reversal (Mus musculus [18]): 50%
NC(=O)COCC(Cc1ccccc1)NC(=O)C1CCCN1C(=O)OCc1ccccc1 (stereo unspecified)	25%	25%	–	0%	11%	11%	Reversal (Mus musculus [2]): 59%; Reversal (Mus musculus [3]): 20%; Reversal (Rattus norvegicus [15]): 42%; Reversal (Mus musculus [5]): 71%
Cc1ccc(S(=O)(=O)N2CCCC2CNC(CNCC(=O)O)CC(C)C)cc1 (stereo unspecified)	–	–	80%	40%	0%	0%	Reversal (Rattus norvegicus [19]): 20%; Reversal (Rattus norvegicus [20]): 0%
CC(C)CC(CS(=O)(=O)CC(=O)O)NC(=O)C1CCCN1C(=O)OCc1ccccc1 (stereo unspecified)	–	–	–	0%	50%	–	Reversal (Rattus norvegicus [21]): 66%
CC(C)CC(CNCC(=O)O)NC(=O)C1CCC(=O)N1 (stereo unspecified)	50%	–	0%	33%	33%	33%	Reversal (Rattus norvegicus [19]): 66%
CC(C)CC(CSCC(=O)O)NC(=O)C1CC(=O)CN1C(=O)OCc1ccccc1 (stereo unspecified)	–	100%	80%	–	17%	50%	Reversal (Mus musculus [22]): 17%; Reversal (Mus musculus [2]): 0%; Reversal (Mus musculus [3]): 17%; Reversal (Rattus norvegicus [23]): 83%
CC(C)CC(/C=C/CC(N)=O)NC(=O)C1CCC(=O)N1 (stereo unspecified)	–	–	–	–	–	–	Reversal (Rattus norvegicus [24]): 44%; Reversal (Rattus norvegicus [10]): 0%; Reversal (Rattus norvegicus [25]): 11%
CC(C)CC(CNCC(=O)O)NCC1CCCN1C(=O)OCc1ccccc1 (stereo unspecified)	40%	–	0%	14%	0%	20%	Reversal (Rattus norvegicus [26]): 10%
